Hits are enriched below; roughly 1.1% of the tested compounds scored in any of these assays.
Calb biofilm kill = mixture kills Candida albicans biofilm cells | actives 0.02% (n = 120,000) | C. albicans biofilm persisters + clotrimazole, fluorescence viability; primary screen in compound mixtures of four per well | inhibition, % at 7.6 µM;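 active = inhibition above 30.3% in the primary screen of four-compound pools, then above 30% when the compound was retested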;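 also: compounds exposed to preformed 24 h biofilms for 48 h; 0% = untreated biofilm control and 100% = clotrimazole plus chlorhexidine kill blank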
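Assay system: C. albicans biofilms / Medium: RPMI/MOPS medium, pH 7.0 / Schedule: biofilm formation 24 h, compound exposure 48 h, 37 °C / Measured by: Alamar Blue fluorescence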
Furin inh = inhibitors of human furin; purified furin, fluorogenic substrate cleavage; inhibition, % at 20 µM or 30 µM; actives 0.061% (n = 220,000); AID 463115; in the data active = inhibition above about 25%
Target sequence (P09958 108-714 limits assumed): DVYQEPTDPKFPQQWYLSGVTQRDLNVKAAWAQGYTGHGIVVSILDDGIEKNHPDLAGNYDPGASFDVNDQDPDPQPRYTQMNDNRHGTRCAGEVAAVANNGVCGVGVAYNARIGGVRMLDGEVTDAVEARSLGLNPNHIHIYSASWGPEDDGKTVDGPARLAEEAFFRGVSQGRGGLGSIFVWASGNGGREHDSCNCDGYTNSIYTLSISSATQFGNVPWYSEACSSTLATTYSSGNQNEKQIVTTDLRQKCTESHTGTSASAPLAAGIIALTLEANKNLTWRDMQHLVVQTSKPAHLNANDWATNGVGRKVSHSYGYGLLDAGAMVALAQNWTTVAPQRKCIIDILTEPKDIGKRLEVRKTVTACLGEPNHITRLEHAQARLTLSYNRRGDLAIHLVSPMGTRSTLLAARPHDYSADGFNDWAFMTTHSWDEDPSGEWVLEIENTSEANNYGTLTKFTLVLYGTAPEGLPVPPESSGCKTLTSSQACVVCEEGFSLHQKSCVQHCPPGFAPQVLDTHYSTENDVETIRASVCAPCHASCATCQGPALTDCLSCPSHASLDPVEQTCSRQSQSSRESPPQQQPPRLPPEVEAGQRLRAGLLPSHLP
Thrombin inh = thrombin (human) inhibition | inhibition, % at 5 µM | AID 1046 | alpha-thrombin, Boc-VPR-AMC fluorogenic substrate cleavage | actives 0.26% (n = 220,000) | P00734;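 active = inhibition at or above 40%; inactive = inhibition below 40%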;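 also: 0% = enzyme with no compound and 100% = wells without enzyme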
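Material: human alpha-thrombin protein. Incubation: reaction at ambient temperature. Technique: fluorescence of released AMC, ex 355 nm, em 460 nm. Control set: no-compound enzyme wells and no-enzyme blanks. Also added: Boc-VPR-AMC substrate, 15 µM final. Buffer or medium: pH 7.5 Tris (50 mM) with NaCl 150 mM, Tween 20 0.05%.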
FXIa inh = inhibitors of human coagulation factor XIa | P03951 | purified FXIa, Boc-Glu-Ala-Arg-AMC fluorogenic substrate | inhibition, % at 5 µM | actives 0.14% (n = 220,000);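 active = inhibition of at least 40%; inactive = inhibition below 40%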;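 also: fluorescence of freed AMC excited at 355 nm; 0% = enzyme without compound and 100% = no enzyme blank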
KLK5 inh = inhibitors of human kallikrein 5 | inhibition, % at 5 µM | AID 873 | actives 0.59% (n = 210,000) | recombinant hK5, fluorogenic AMC substrate cleavage;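 active = inhibition of 40% or more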;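 also: 0% = enzyme controls without compound and 100% = no-enzyme blanks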
FXIIa inh 1536 = inhibitors of human coagulation factor XIIa; AID 800; actives 0.3% (n = 220,000); P00748; purified FXIIa, Boc-QGR-AMC fluorogenic substrate, 2 h; inhibition, % at 5 µM; in the data active = inhibition above about 40%;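 also: 0% = enzyme with no compound and 100% = blank without enzyme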
The depositor's hits bear a star; . = no result given.

SMILES	Calb biofilm kill	Furin inh	Thrombin inh	FXIa inh	KLK5 inh	FXIIa inh 1536
O=C(Cc1ccccc1)NS(=O)(=O)c1ccc(N=NN2CCOCC2)cc1	2.6	-10.9	-7.7	-5.6	-2.4	1.9
Cc1cccc(-n2c(CCN3C(=O)c4ccccc4C3=O)nc3ccccc3c2=O)n1	.	1.9	2.5	1.5	0.2	13.4
Fc1cccc2sc(N3CCCCC3)nc12	.	-10.2	2.9	-22.9	-23.0	17.0
COc1ccc(N(CC(=O)Nc2ccc3c(c2)OCCO3)S(=O)(=O)c2c(C)nn(C)c2C)cc1	.	-9.6	26.5	20.9	31.0	45.7*
COc1ccc(-c2csc3nc(-c4ccccc4)oc(=O)c23)cc1OC	5.0	6.1	-8.8	1.0	3.8	10.2
COc1ccc(C2C(=O)c3ccccc3C2=O)cc1	3.6	-10.8	-5.9	2.4	-9.8	11.8
CCc1nn(CC(=O)Nc2cc(C)ccc2C)c(=N)s1	12.2	-18.8	-7.7	-8.8	0.3	5.7
CCOC(=O)c1[nH]c2ccccc2c1NC(=S)Nc1ccccc1	7.7	-15.1	43.0*	6.1	-9.1	14.7
CN1CCN(CCNC(=O)c2cn(Cc3ccccc3F)nn2)CC1	27.5	-10.6	15.2	28.7	20.1	60.1*
Cc1ccc2[nH]c(=O)c(N3CCOCC3)c(-c3ccccc3)c2c1	.	-11.4	16.4	11.9	47.4*	2.1
COc1ccc(S(=O)(=O)N=C2C=C(C)C(=O)C(C)=C2)cc1	.	-20.4	0.7	-2.5	-0.3	16.6
CC(=O)NC(CC(=O)OCC(=O)c1c(N)n(C)c(=O)n(C)c1=O)c1ccccc1 (centres undefined)	12.4	-5.6	-4.1	33.9	14.7	40.0*
CCC(C)C(NC(=O)C1CCC(C)CC1)C(=O)NCc1cccnc1 (centres undefined)	15.2	29.4*	-3.2	0.2	-8.5	11.8
CC(=O)c1c(C)[nH]c(C(=O)OCC(=O)c2c(N)n(C)c(=O)n(C)c2=O)c1C	7.5	-13.9	-8.9	0.7	-0.7	9.9
COc1ccc(S(=O)(=O)N2CCCC2C(=O)Nn2cnnc2)cc1 (centres undefined)	.	-21.0	-3.6	21.5	-4.7	43.3*
CCOC(=O)CN(c1ccccn1)S(=O)(=O)c1ccc(OC)cc1	17.4	-18.2	-6.8	-3.6	.	6.9
O=C(N[C@H](C(=O)O)c1ccccc1)C1CCC(Cn2nnc3ccccc3c2=O)CC1 (some centres undefined)	6.9	-5.8	10.2	27.9	18.1	43.4*
O=C(O)CCn1cc(C(=O)O)c(-c2ccccc2)n1	6.0	-4.6	-8.1	3.1	0.0	4.3
CC1(C)CC(=O)C(C=Nc2cccnc2/N=C/C2=C(O)CC(C)(C)CC2=O)=C(O)C1	4.2	54.7*	7.2	0.3	-11.1	10.4
CCCNC(=O)c1cccc(Cn2cc(Br)c([N+](=O)[O-])n2)c1	10.6	-18.5	11.4	8.5	41.3*	38.7
O=C(CCS(=O)(=O)c1cccc2nsnc12)NC1CCCCCC1	.	-23.9	14.1	10.7	40.9*	8.1
Cc1ccc(NC(=O)C(C)N2CCOCC2)c(C(=O)c2ccccc2)c1 (centres undefined)	.	-15.3	19.4	4.5	42.5*	14.3
COC(/C=C/Nc1ccc(Br)cc1)=C(C#N)C#N	.	-12.6	38.0	2.0	48.5*	17.1
O=C1CNC(=S)N1CCc1ccc(O)c(O)c1	15.6	1.7	-0.7	1.3	1.4	8.2
COc1ccc2c(c1)C(c1ccc(N3CCOCC3)cc1)=NNC(c1cccnc1)=N2	11.2	-4.9	28.2	7.2	93.8*	13.1
SMILES	Calb biofilm kill	Furin inh	Thrombin inh	FXIa inh	KLK5 inh	FXIIa inh 1536
O=C(c1cc2cc(Br)ccc2o1)N1CCCC1	16.6	-1.7	57.0*	36.8	18.2	.
CC(C)=N/N=C1/NC(=O)C(CC(=O)Nc2cc(Cl)ccc2C)S1 (centres undefined)	11.4	-4.7	-10.9	-0.5	-20.4	3.7
Cc1cc(C)cc(NC(=O)c2ccc([N+](=O)[O-])o2)c1	7.2	-4.2	23.9	69.6*	29.9	32.0
COc1ccc(N2C(=O)CSC2c2cccc(OC)c2OC)cc1 (centres undefined)	11.3	-9.4	42.3*	8.2	39.1	16.8
Cc1cc(NC(=O)CN2CCCCC2)no1	2.1	-18.6	.	-1.3	-7.0	1.4
COc1ccc(-n2c3c(cc(C(=O)N4CCC(C)CC4)c2=O)C(=O)CC(C)(C)C3)cc1	.	-20.1	-6.2	1.4	-0.9	8.6
CCOC(=O)c1ccc(COC(=O)CNS(=O)(=O)c2ccccc2)cc1	3.7	-26.5	4.8	3.5	19.1	14.2
Cc1ccc(C)c(NC(=O)CN(C)C(=O)CCN2C(=O)c3ccccc3C2=O)c1	.	-12.8	8.3	3.9	53.1*	46.0*
